Source: PubChem
Hits are enriched below; roughly 1.8% of the tested compounds scored in any of these assays.
TCR-CD3 inh: blocks the human TCR-CD3 interaction; TAMRA-labeled TCR probe fluorescence, biochemical; inhibition, % at 9.4 µM; 360,000 tested, 0.37% active; in the data active = inhibition above about 19%;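 also: recombinant mutant TCR 2C K166C tagged with TAMRA read by polarization; 0% = receptor in buffer alone and 100% = receptor with positive control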
HTRA1 inh: blocks human HTRA1 serine peptidase; AID 504803; 340,000 tested, 0.5% active; recombinant HTRA1, FP-rhodamine activity-based probe, fluorescence polarization; inhibition, % at 5.96 µM; Q92743; in the data active = inhibition above about 36%;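 also: 0% = enzyme with DMSO and 100% = wells lacking enzyme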
Tn6 DDE FP: disrupts Tn6 cyclic peptide binding to fibrin D-Dimer-E complex; P02675; Fibrin DD(E) TRITC-Tn6 fluorescence polarization displacement; inhibition, % at 8.3 µM; 370,000 tested, 0.21% active; AID 720509;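 active = inhibition above a per-campaign cutoff: mean of compounds within control limits plus 3 SD, cut at about 15% in these data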;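 also: 0% = median of all compound wells on the plate and 100% = blocking peptide control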
ABHD4 inh: inhibitors of mouse ABHD4; AID 720543; purified mABHD4, FP-Rh probe fluorescence polarization; inhibition, % at 8.92 µM; 370,000 tested, 0.54% active; Q8VD66;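 active = inhibition exceeding the mean over every tested compound plus 3 SD, cut at about 30% in these data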;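 also: 0% = plate median of compound wells and 100% = S159A mutant with DMSO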
Target sequence (Q8VD66 whole entry, looked up): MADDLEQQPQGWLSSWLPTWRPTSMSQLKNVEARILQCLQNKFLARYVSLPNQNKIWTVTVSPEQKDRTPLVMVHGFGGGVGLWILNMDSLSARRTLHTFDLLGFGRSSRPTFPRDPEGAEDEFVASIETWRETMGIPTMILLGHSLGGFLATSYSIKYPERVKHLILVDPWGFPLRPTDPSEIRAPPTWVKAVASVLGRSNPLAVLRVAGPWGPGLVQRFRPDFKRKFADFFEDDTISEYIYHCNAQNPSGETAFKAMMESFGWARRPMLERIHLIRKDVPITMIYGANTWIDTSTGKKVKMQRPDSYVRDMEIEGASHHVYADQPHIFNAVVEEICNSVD
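Doses – 8.92 µM, single dose · Material – wild-type mouse ABHD4 protein · Replication – single well per compound (singlicate) · Measure – percent inhibition of probe binding, normalized to plate controls · Schedule – 45 min compound pre-incubation plus 60 min probe step, 25 °C · Detection – fluorescence polarization with parallel and perpendicular emission, 525/598 nm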
Tn7 DDE FP: disrupts Tn7 cyclic peptide binding to fibrin D-Dimer-E complex | P02675 | FP displacement of FITC-Tn7 peptide from fibrin DD(E); 0% = median of compound wells per plate | inhibition, % at 8.3 µM | 370,000 tested, 0.13% active;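 active = inhibition above the mean of compounds falling within the control limits plus 3 SD of them, cut at about 14% in these data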;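 also: 0% = plate median of compound wells and 100% = 10 µM Aha-Tn7 peptide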
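Measure: % inhibition scaled between sample-field median and high-control FP; Test system: human fibrin DD(E); Quantity: 2 µM final DD(E) protein; Doses: one dose, 8.3 µM nominal; Schedule: compound with protein 10 min, then 3 h after probe, room temperature; Detection: fluorescence polarization; Medium: Tris buffer with calcium and detergent, pH 7.8.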
SIAE inh: inhibitors of human sialic acid acetylesterase SIAE; 370,000 tested, 0.69% active; Q9HAT2; SIAE FP-Rh probe binding, fluorescence polarization; inhibition, % at 9.66 µM;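 active = inhibition above a cutoff: mean of compounds within the control limits plus 3 SD of those, cut at about 17% in these data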;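 also: 0% = plate median of compound wells and 100% = probe without SIAE protein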
SIAE confirm: human SIAE inhibition, confirmation; shares compounds with SIAE inh; SIAE FP-Rh activity-based probe, fluorescence polarization; inhibition, % at 9.66 µM; 2,300 tested, 13% active; AID 1117263;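 active = mean inhibition of the replicates above the hit cutoff set in the primary screen, cut at about 17% in these data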;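 also: 0% = SIAE with DMSO and probe and 100% = probe without SIAE; inhibitors lower polarization as more probe stays unbound to SIAE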
* marks the source's active call; other numbers are inactive results; . = no result given.

SMILES	TCR-CD3 inh	HTRA1 inh	Tn6 DDE FP	ABHD4 inh	Tn7 DDE FP	SIAE inh	SIAE confirm
Cc1ccc(NC(=S)NC2CC3CCCC(C2)N3Cc2ccco2)cc1 (stereo not drawn)	-4.0	-1.6	-2.2	1.5	-2.1	26.4*	3.2
CC(=O)Oc1cccc(C2C3=C(CC(C)(C)CC3=O)Nc3ccccc3N2C(C)=O)c1 (stereo not drawn)	0.7	2.1	0.3	4.6	-9.7	1.4	.
OCC1(CCc2ccccc2)CCCN(C/C=C/c2ccccc2)C1 (stereo not drawn)	5.1	-9.8	7.1	-0.8	-1.0	18.5*	-2.4
COc1cc(OC)c(OC)cc1CNC(=O)c1cc(=O)[nH]c2ccccc12	5.6	3.7	3.1	1.3	-5.4	7.5	.
CC(=O)N1CCN(C(=O)COC(=O)c2oc3ccccc3c2C)CC1	2.2	-6.6	-4.9	1.0	9.4	5.6	.
CC(Sc1nc(N2CCCCC2)c2c(c1C#N)CCCC2)C(=O)O (stereo not drawn)	0.0	-7.0	3.8	-4.2	-1.4	22.3*	-1.0
N#CCC[C@H]1CC[C@]2(CCCN(C(=O)C3CCCC3)C2)O1	.	.	0.0	-6.2	1.9	-0.6	.
CC(=O)N1c2ccc(S(=O)(=O)N3CCC(C(=O)N4CC(C)CC(C)C4)CC3)cc2CC1C (stereo not drawn)	1.6	1.2	3.8	3.2	1.8	5.9	.
O=C(Nc1cccc(C(=O)O)c1)/C(=C/c1ccc([N+](=O)[O-])cc1)NC(=O)c1ccccc1	3.4	-3.4	4.2	-5.1	-3.5	-2.4	.
CCc1ccc2cc(F)cc(F)c2n1	-2.9	.	1.3	3.2	3.7	1.9	.
Cc1ccccc1CN1CCN(C(=O)[C@H]2O[C@@H](n3cnc(C(N)=O)n3)[C@H](O)[C@@H]2O)CC1	3.9	.	3.3	-2.7	-3.6	18.7*	29.0*
O=C1CCCN1c1ccc(S(=O)(=O)N2CCCCC2)cc1	-9.3	-5.5	6.8	0.2	-2.5	17.2*	-0.9
CCON1C(=O)C2(CCCCC2)C(=O)C12C=CCCC2 (stereo not drawn)	-5.8	-0.6	-2.2	0.1	-5.0	2.9	.
Cc1cc(C)n2nc(SCC(=O)c3cc(C)n(CC4CCCO4)c3C)nc2n1 (stereo not drawn)	7.6	-2.0	6.4	4.7	1.5	19.5*	-0.1
CN(C)c1ccc(CN(C(=O)c2ccccc2Br)C2CCS(=O)(=O)C2)cc1 (stereo not drawn)	-11.6	2.8	4.8	-4.5	1.1	5.9	.
C[N+]1(CCCCCCC(=O)/C=N/O)CCCCCC1	-1.9	3.6	1.1	4.1	-2.0	19.1*	3.0
CCOc1ccc(/C=N/Nc2cc(C)nc(N3CCOCC3)n2)cc1	-4.8	-1.4	-2.2	-13.7	4.2	-3.2	.
Cn1cccc1Cc1nnc(SCC(=O)Nc2ccc3c(c2)OCCO3)n1-c1ccc(F)cc1	-2.4	-5.2	-6.4	4.2	-0.9	19.7*	-5.4
COc1ccc(Cl)cc1NC(=S)N1CCN(C(=O)c2ccco2)CC1	1.8	6.6	4.8	3.2	-3.8	39.3*	-5.2
COc1ccc(CNC(=O)C2CSC(=O)C2)cc1 (stereo not drawn)	2.0	1.9	-5.0	5.2	-4.7	20.2*	-1.5
COc1ccccc1CN1C(=O)CN(C2CCCCCC2)C(=O)C1c1ccc(F)cc1 (stereo not drawn)	-8.2	-16.6	3.5	4.2	7.3	5.5	.
Nc1[nH]c2cc(Cl)ccc2c1C(=O)NCCc1ccc(Cl)cc1	.	.	-1.4	19.0	4.2	18.9*	18.7*
CSc1nsc(/C=C/Nc2ccc(F)cc2)c1C#N	-6.8	-13.2	-8.2	2.0	-4.8	1.1	.
Cc1ccc2c(CSc3nc4ccccc4c(=O)n3CCCO)cc(=O)oc2c1	-0.7	-14.8	0.4	6.3	2.1	-1.0	.
COc1ccc(S(=O)(=O)n2nc(OC(=O)C3CCCCC3)cc2N)cc1	-2.0	-7.7	-2.3	-2.7	-1.5	43.3*	49.6*
SMILES	TCR-CD3 inh	HTRA1 inh	Tn6 DDE FP	ABHD4 inh	Tn7 DDE FP	SIAE inh	SIAE confirm
Cc1ccc(C(=O)NCC(=O)N2CCN(c3cccc(Cl)c3)CC2)s1	-4.9	-2.2	-3.1	-5.8	10.2	-1.0	.
Cn1ncc(N=Cc2ccc([N+](=O)[O-])cc2)c1C(=O)Nc1ccccc1	7.1	-2.2	2.9	-3.3	-3.2	1.1	.
O=C(N/C(=C/c1ccco1)C(=O)N1CCCCCC1)c1ccccc1	-0.5	2.9	-12.7	15.2	-2.0	13.2	.
COC(=O)C1=NN(C(=O)c2cccc(Cl)c2)C(O)(C(C)(C)C)C1 (stereo not drawn)	6.3	9.2	0.3	5.3	-6.4	24.2*	0.4
O=Cc1cc2ccccc2nc1SCc1ccc(Cl)cc1	-5.0	-13.2	-3.4	-13.8	-5.0	27.2*	-4.0
Cc1cc(N2CCN(C(=O)Oc3ccc(-c4ccccc4)cn3)CC2)c2ccccc2n1	.	.	-1.2	11.7	-4.9	-1.4	.
CCn1c2ccccc2c2cc(NC(=O)c3ccccc3[N+](=O)[O-])ccc21	2.6	7.9	-6.2	-1.8	5.0	21.4*	10.1
Cc1ccc(S(=O)(=O)n2nc(OC(=O)C3CCCCC3)cc2N)cc1	0.6	3.6	-0.1	1.2	-2.3	36.1*	37.9*
O=C(O)C1C2C=CC(C3CC23)C1C(=O)NCCc1ccccc1 (stereo not drawn)	8.2	3.5	8.3	-4.9	1.9	11.1	.
OC(c1ccccc1)(c1ccccc1)C1CCN(CCCOc2ccncc2)CC1	-3.4	.	-5.1	6.7	3.0	21.8*	-0.5
O=C(Nc1ccc(F)cc1)N1CCCCCC1	-4.3	3.1	-2.0	-4.5	-4.7	17.8*	-2.3
C=CC(=O)Nc1cccc(Oc2nc(Nc3ccc(N4CCN(C)CC4)cc3OC)ncc2Cl)c1	-0.4	.	-5.0	13.4	3.7	19.8*	15.7
O=C(Nc1ccc(N2CCOCC2)cc1)Nc1ccc2nc(-c3ccco3)c(-c3ccco3)nc2c1	-0.5	30.1	-31.0	19.8	1.2	8.8	.
COC(=O)c1c(C)[nH]c(C)c1C(C)=O	6.1	5.8	2.2	-2.8	-2.5	2.5	.
COc1ccc(N2CCN(C(=O)CN(c3ccccc3)S(C)(=O)=O)CC2)cc1	-5.2	4.7	0.0	2.9	-3.2	19.9*	3.5
CC1(C(=O)NCCC#N)CCN1C(=O)c1ccccc1CCc1ccccc1 (stereo not drawn)	-6.2	.	-4.0	-1.3	0.5	5.9	.
CCOc1ccc(OCC)c(NC(=O)Nc2ccc3c(c2)N(C)C(=O)CS3)c1	4.0	-1.8	-0.6	10.1	3.3	21.8*	1.1
O=C(c1cccs1)n1ccc2ccc(-c3ccc4ccn(Cc5ccccc5)c4c3)cc21	.	.	0.7	-12.8	4.4	-13.7	.
COc1ccccc1N1CCN(C2CCCN(Cc3cccc(O)c3)C2)CC1 (stereo not drawn)	2.7	-5.7	10.2	4.3	2.7	17.5*	5.1
